Test results from article PMC11564564 (Scientific Reports, 2024).
Values after ≈ are worked out from the molar mass of the structure shown.

Tests used:
[1] = tested on: ESBL-producing strains (E. coli, K. pneumoniae, and P. aeruginosa); experiment: MIC, summary across ESBL-producing strains; type: cell-based
Procedure, shortened: (§1)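 MIC was set by serial dilution of test compound, with three replicates per concentration. Strains were clinical E. coli, K. pneumoniae and P. aeruginosa isolates, identified biochemically and confirmed as ESBL producers by double disc synergy test (ceftazidime and cefotaxime discs 20 mm from amoxicillin/clavulanate on Mueller Hinton agar, 37 °C, 18–20 h).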

[2] = tested on: ESBL-producing K. pneumoniae; experiment: MIC by serial dilution, ESBL K. pneumoniae; type: cell-based; conditions: Klebsiella pneumoniae, read-out: Minimum inhibitory concentration (MIC), K. pneumoniae
Procedure, shortened: (§2)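 Bacterial isolates were confirmed ESBL-positive by double disc synergy test. For that test, a 0.5 McFarland suspension was swabbed onto Mueller Hinton agar, and ceftazidime and cefotaxime (30 μg) discs were placed 20 mm from an amoxicillin/clavulanate (30 μg) disc. Plates were incubated at 37 °C for 18-20 h, and an enhanced zone indicated ESBL. Test compounds were dissolved in appropriate solvents, and MIC was determined by serial dilution, three replicates per concentration.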

human red blood cells = experiment: Hemolytic; type: cell-based; conditions: Erythrocyte, 1 h, read-out: IC50, Human RBC's
Procedure, shortened: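 Blood from a healthy donor was collected in EDTA. RBCs were pelleted at 14,000 rpm for 5 min, and 200 µL of pellet was resuspended in 9.8 mL PBS, pH 7.2. 100 µL suspension plus 100 µL test solution (200–1 µg/mL) were incubated 1 h at 35 °C, then spun at 10,000 rpm for 10 min. Supernatant haemoglobin was read at 540 nm. Triton X-100 and PBS defined 100% and 0% hemolysis.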

ESBL-producing E. coli = experiment: MIC by serial dilution, ESBL E. coli; type: cell-based; conditions: Escherichia coli, read-out: Minimum inhibitory concentration (MIC), E. coli
Procedure, shortened: as §1

[3] = tested on: ESBL-producing P. aeruginosa; experiment: MIC by serial dilution, ESBL P. aeruginosa; type: cell-based; conditions: Pseudomonas aeruginosa, read-out: Minimum inhibitory concentration (MIC), P. aeruginosa
Procedure, shortened: as §2

Brine shrimp lethality = conditions: Artemia salina (brine shrimp), in vivo
Procedure, shortened: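 Artemia salina eggs were hatched for 24 h in aerated, lit salt water (27 g table salt per 3 L). Ten nauplii went into each tube with test compound at 1–200 µg/mL in 300 µL total. After 24 h, survivors were counted under a magnifier and percent mortality calculated. IC50 came from Finney analysis.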

Solubility in DMSO = type: physicochemical
tuberculosis = conditions: cited from earlier work

Row | Structure (SMILES) | MIC [1] [µg/mL] | MIC [2] [µg/mL] | IC50 (human red blood cells) [µg/mL] | MIC (ESBL-producing E. coli) [µg/mL] | MIC [3] [µg/mL] | IC50 at 24 h (Brine shrimp lethality) [µg/mL] | Solubility in DMSO (Solubility in DMSO) | MIC, antituberculosis activity (tuberculosis) [µM]
1 | COc1cc(C=Nc2ccc([N+](=O)[O-])cc2)ccc1O [SB-1, 2-Methoxy-4-((4-nitrophenylimino)methyl)phenol] | 125 (≈ 459 µM) | 125 (≈ 459 µM) | > 200 | 125 (≈ 459 µM) | 125 (≈ 459 µM) | 50.5 (≈ 185 µM) | Soluble in DMSO | 
2 | COc1cc(C=Nc2ccccc2Br)ccc1O [SB-2, 4-((2-Bromophenylimino)methyl)-2-methoxyphenol] | 250 (≈ 817 µM) | 250 (≈ 817 µM) |  | 250 (≈ 817 µM) | 250 (≈ 817 µM) |  | Soluble in DMSO | 
3 | COc1cc(C=Nc2ccc(C)cc2Cl)ccc1O [SB-3, 4-((2-Chloro-4-methylphenylimino)methyl)-2-methoxyphenol] | 125 (≈ 453 µM) | 125 (≈ 453 µM) | > 200 | 125 (≈ 453 µM) | 125 (≈ 453 µM) |  | Soluble in DMSO | 
4 | COc1cc(C=Nc2cccc(O)c2)ccc1O [SB-4, 4-((3-Hydroxyphenylimino)methyl)-2-methoxyphenol] | 125 (≈ 514 µM) | 125 (≈ 514 µM) |  | 125 (≈ 514 µM) | 125 (≈ 514 µM) |  | Soluble in DMSO | 
5 | COc1cc(C=Nc2ccc(Cl)cc2Cl)ccc1O [SB-5, 4-((2,4-Dichlorophenylimino)methyl)-2-methoxyphenol] | 125 (≈ 422 µM) | 125 (≈ 422 µM) | > 200 | 125 (≈ 422 µM) | 125 (≈ 422 µM) | 45.7 (≈ 154 µM) | Soluble in DMSO | 
6 | [H]/N=C(/N)N[C@H]1[C@H](O)[C@@H](O)[C@H](O[C@@H]2O[C@@H](C)[C@](O)(C=O)[C@H]2O[C@@H]2O[C@@H](CO)[C@H](O)[C@@H](O)[C@@H]2NC)[C@@H](N/C(N)=N\[H])[C@@H]1O [streptomycin] |  |  |  |  |  |  |  | 10.7 (≈ 6.22 µg/mL)
